# TNAP inh no acc – TNAP (human) inhibition, acceptor-free conditions | P05186 | purified TNAP, CDP-star luminescence, 30 min | inhibition, % at 20 µM | hit rate 0.26% among 200,000 | AID 1012;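 active = tissue-nonspecific alkaline phosphatase inhibition above about 50% at 20 µM in the single-dose screen, limit read from the data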;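 also: 0% = DMSO negative control and 100% = EDTA positive control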
# Target sequence (P05186 whole entry, looked up): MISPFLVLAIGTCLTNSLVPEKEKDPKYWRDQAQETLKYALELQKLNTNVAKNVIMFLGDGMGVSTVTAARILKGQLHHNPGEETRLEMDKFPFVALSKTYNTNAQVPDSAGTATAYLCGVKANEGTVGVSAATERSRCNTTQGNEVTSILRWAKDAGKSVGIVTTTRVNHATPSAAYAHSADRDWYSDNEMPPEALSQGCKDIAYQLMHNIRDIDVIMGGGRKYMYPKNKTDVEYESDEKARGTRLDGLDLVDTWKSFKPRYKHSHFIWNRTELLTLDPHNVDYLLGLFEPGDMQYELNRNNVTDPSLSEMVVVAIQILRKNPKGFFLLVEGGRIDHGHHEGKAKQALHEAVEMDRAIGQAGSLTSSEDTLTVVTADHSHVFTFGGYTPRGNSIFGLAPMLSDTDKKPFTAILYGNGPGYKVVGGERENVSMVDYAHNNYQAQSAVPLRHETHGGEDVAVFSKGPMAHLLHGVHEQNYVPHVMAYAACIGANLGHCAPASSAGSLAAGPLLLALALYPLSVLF
# HCT116 PTEN-null – suppresses growth of cells with PTEN deletion | HCT116 PTEN-null viability, CellTiter-Glo, 60 h; stronger effect = lower value | viability, % at 10 µM | hit rate 1.2% among 140,000;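 active = viability at or below a set limit, 4 SD under the median of all tested compounds, cut at about 3.7% in these data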;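 also: PTEN knockout HCT116 line with beta catenin targeted HCT116 as companion control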
# TNAP inh hi DEA – TNAP (human) inhibition, high acceptor; P05186; purified TNAP, CDP-star luminescence, 1 M DEA; inhibition, % at 20 µM; hit rate 0.03% among 200,000; AID 1135;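 active = over 50% inhibition of tissue-nonspecific alkaline phosphatase at 20 µM in the single-dose screen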;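 also: plate controls were DMSO wells for no effect and EDTA-quenched wells as full inhibition for full effect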
# TNAP act hi DEA – increases human TNAP activity under high phosphate acceptor concentration; P05186; purified TNAP, CDP-star luminescence, 1 M DEA, 30 min; stronger effect = higher value; 0 = EDTA background, 1 = DMSO-only activity; activation factor at 20 µM; AID 1136; 200,000 tested, under 10 active;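 active = activation factor at least 2 at 20 µM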
#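 Control set: EDTA negative control, DMSO positive control / Assay system: human TNAP / Quantity: TNAP 1/800 final / Evaluation: TNAP activation factor scaled between EDTA and DMSO control wells / Measured by: luminescent substrate turnover signal / Compound dosing: one dose, 20 µM / Times: 30 min enzyme reaction at room temperature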
# Lmaj promast – reduces viability of Leishmania major promastigotes | AID 1063 | inhibition, % at 10 µM | hit rate 9% among 200,000 | resazurin fluorescence viability; in the data active = inhibition above about 50%;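 also: promastigotes grown with compound for 44 hours at 28 °C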
# HCT116 bCat-KO – beta-catenin-lacking colon tumor cell growth suppression | HCT116 beta-catenin knockout viability, CellTiter-Glo, 60 h; stronger effect = lower value | viability, % at 10 µM | hit rate 1.5% among 140,000;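 active = viability at or under a set limit, the compound median less 4 SD, cut at about 6% in these data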;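 also: 0% = Hyamine 1622 control at 20 µM and 100% = untreated cell control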
# An asterisk follows results filed as active; . = no result shown. Hits are enriched below; roughly 9.6% of the tested compounds scored in any of these assays.
SMILES,TNAP inh no acc,HCT116 PTEN-null,TNAP inh hi DEA,TNAP act hi DEA,Lmaj promast,HCT116 bCat-KO
O=C(COC(=O)c1cccc(S(=O)(=O)N2CCc3ccccc32)c1)Nc1ncc(Cl)cc1Cl,-11,95,-1,1,60*,96
CCN(CC)S(=O)(=O)c1cc(C(=O)NCCN2CCOCC2)ccc1Cl,-11,.,-2,1,6,.
CC(C)CN1CCN(Cc2ccc3ncccc3c2)CC1CCO (stereo unspecified),-1,.,-4,1,5,.
Cc1ccc(-c2nc3cc(NC(=O)C(C)C)ccc3o2)cc1,-8,83,-5,1.1,4,89
COc1ccc(OC)c(/C(O)=C/C(=O)C(=O)Nc2cc(C)ccc2OC)c1,29,85,0,1,93*,86
COc1ccc(C2=Nn3c([n+](C)c4ccccc43)SC2)cc1,-13,.,-5,1.1,100*,.
c1ccc(CCNc2ncnc3scc(C4COc5ccccc5O4)c23)cc1 (stereo unspecified),-12,50,0,1,85*,55
CCOC(=O)c1c(C)nc2ccc(Cl)cc2c1-c1ccccc1,-5,62,-5,1.1,51*,74
C=C(C(=O)c1ccccc1)C(C)CC(=O)c1ccccc1 (stereo unspecified),0,1.5*,-1,1,86*,2.1*
COc1ccc(-c2nn(-c3ccccc3)cc2/C=N/NC(=O)c2ccc(Br)o2)cc1,-5,6,-3,1,16,5.0*
CNC(=O)c1nnsc1S(=O)c1ccc(Cl)cc1 (stereo unspecified),-11,.,-1,1,100*,.
Cc1ccc(SCCNC(=O)/C=C/c2ccc([N+](=O)[O-])cc2)cc1,-16,91,-2,1,62*,88
CCOC(=O)N1CCC(=NNc2ccnc3cc(Cl)ccc23)CC1,-2,.,-2,1,61*,.
O=C(/C(=N/N=C/c1ccc(O)c(O)c1)c1ccccc1)c1ccccc1,51*,13,26,0.7,13,12
CCOC(=O)c1c(NC(=O)CCC(=O)N2CCOCC2)sc2c1CC(C)(C)OC2,-4,100,-3,1,97*,96
COc1ccc(-c2nn(-c3ccccc3)cc2/C=N/N=C(N)N)cc1OC,-1,1.2*,-2,1,46,1.6*
CCCCN(CCCC)/C(N)=N/c1nc(C)cc(C)n1,0,.,-3,1,45,.
CS(=O)(=O)c1nc(-c2ccc(Br)cc2)cc(-c2ccccc2)c1C#N,-1,2.1*,-8,1.1,84*,1.6*
O=[N+]([O-])c1cc(Cl)ccc1Sc1cccc2cccnc12,-12,93,-6,1.1,18,99
C#CC[N+]1(CC#Cc2cccc(C)c2)CCCCC1,-13,.,-1,1,9,.
CN1C(=O)/C(=C/c2ccccc2Cl)Sc2ccc(C(=O)NCc3cccnc3)cc21,-5,.,-5,1,19,.
Cc1ccccc1NCc1ccc(O)c2ncccc12,-14,11,-5,1,100*,12
CCn1c(=O)cc(SCC(=O)N2CCOCC2)c2ccccc21,-10,76,0,1,-2,71
O=C(NCc1cn(-c2ccccc2)nc1-c1ccccc1)c1cc([N+](=O)[O-])cc([N+](=O)[O-])c1,4,80,-6,1.1,100*,77
Cc1ccc2[nH]c(CN3CCC(CO)(CC4CCCCO4)CC3)c(C)c2c1 (stereo unspecified),-3,.,-7,1.1,34,.
SMILES,TNAP inh no acc,HCT116 PTEN-null,TNAP inh hi DEA,TNAP act hi DEA,Lmaj promast,HCT116 bCat-KO
COc1ccc(C2C(C#N)=C(N)OC3=C2C(=O)CCC3)cc1Cn1nc(C)c([N+](=O)[O-])c1C (stereo unspecified),9,91,1,1,93*,98
O=C(CN1CCCN(Cc2ccc(F)cc2Cl)C1=O)NC1CCCC1,-2,.,-1,1,-6,.
CC(=O)OCCNc1cc(Sc2nc3ccccc3[nH]2)c2nonc2c1[N+](=O)[O-],7,1.5*,19,0.8,5,1.6*
c1ccc(N2CCN(c3ccccc3)C2c2ccncc2)cc1,-2,71,4,1,82*,79
COc1cc(OC)cc(C(=O)NNC(=O)c2cc3c(s2)CCCC3)c1,-23,.,-5,1.1,-3,.
Cc1cccc(NC(=O)CSc2nc(C)c(Cc3ccccc3)c(=O)[nH]2)c1C,-1,.,2,1,-3,.
O=C(Cc1ccccc1)N1CCCC(c2nc(-c3ccc(S(=O)(=O)N4CCCC4)cc3)no2)C1 (stereo unspecified),11,60,0,1,99*,61
CCc1ccc(CNc2ccc(O)cc2)cc1,-1,45,6,0.9,98*,61
CCOC(=O)C1(CCCc2ccccc2)CCN(Cc2cn(CC)nc2C)CC1,-5,.,-3,1,84*,.
C/C(N)=C(/C#N)C(=O)CSc1nnc(Nc2cccc(C)c2)s1,-6,92,-2,1,76*,100
COc1ccc(Cl)cc1N(CC(=O)N(C)C)S(=O)(=O)c1ccc(C)c([N+](=O)[O-])c1,-5,.,-4,1,10,.
CCc1ccc(OCC(=O)NC(C)C)cc1,-8,.,-4,1,-4,.
CCOC(=O)c1ccc(NC(=S)Nc2ccccn2)cc1,6,109,-2,1,0,95
Cc1cccc2cc(CN(Cc3ccco3)C(c3nnnn3CCc3ccccc3)C(C)C)c(=O)[nH]c12 (stereo unspecified),10,36,-5,1,87*,38
CCC(C)NCCCCOc1cc(C)cc(C(C)C)c1 (stereo unspecified),-6,71,-5,1,91*,64
CC(C)CNC(=O)c1ccc(Cl)c(N)c1,-7,98,-3,1,22,92
O=C(Oc1ccc(C(=S)N2CCC(O)CC2)cc1)c1ccc(Cl)cc1,-2,.,3,1,3,.
Cc1ccc2ccc(C(Nc3cccc(C(F)(F)F)c3)c3cccnc3)c(O)c2n1 (stereo unspecified),-42,.,-8,1.1,100*,.
CCN(CC)S(=O)(=O)c1cccc(-c2nnc(SCC(=O)NC)n2N)c1,-5,.,0,1,-7,.
CC(C)CCn1c(N)c(S(=O)(=O)c2cccs2)c2nc3ccccc3nc21,-6,22,1,1,70*,30
Cc1c(-c2cccc(NC(=O)c3ccco3)c2)nc2ncccn12,-10,.,-5,1.1,100*,.
C=CCOc1cccc(C(=O)N2CCCC(CNS(=O)(=O)c3cccs3)C2)c1 (stereo unspecified),-3,.,-5,1,6,.

# Source: PubChem (several laboratories)
